Measurements from different studies.
Compare with care: the assays were run in different laboratories. In brackets after ≈: the same amount, converted by molar mass.
Organism: Staphylococcus epidermidis

The MIC of `C/C(=C\c1ccc(O)cc1)C(=O)Nc1ccc(C(=O)N[C@@H](CC(N)=O)C(=O)Nc2ccc(C(=O)Nc3ccc(C(=O)Nc4ccc(C(=O)O)cc4)c(O)c3OC(C)C)cc2)cc1` is reported as 0.25 µg/mL (microbial growth; DSM28765).
`O=C(O)c1cn(C2CC2)c2cc(N3CCNCC3)c(F)cc2c1=O` gave an MBC of 0.5 µg/mL (≈ 1.51 µM) (microbial killing; broth dilution).
With `O=C(O)CN1C(=O)/C(=C/c2ccc(-c3ccc(N(c4ccccc4)c4ccccc4)cc3)c3ccccc23)NC1=S` the MIC was over 1000 µg/mL (microbial growth; broth dilution; ATCC12228).
For `CO[C@@H](C(N)=O)[C@H](NC(=O)c1ccc(NC(=O)c2ccc(C#N)cc2)cc1)C(=O)Nc1ccc(C(=O)Nc2ccc(C(=O)Nc3ccc(C(=O)O)cc3)c(O)c2OC(C)C)cc1`, the MIC was at most 0.03 µg/mL (microbial growth; DSM28765).
`N#CC(=Cc1cn(-c2ccccc2)nc1-c1ccccc1)C1=NC(=O)CS1` has an MBC of 0.5 µg/mL (≈ 1.35 µM) (microbial killing; broth dilution).
`CC1(C)S[C@@H]2[C@H](NC(=O)[C@H](N)c3ccccc3)C(=O)N2[C@H]1C(=O)O` has an inhibition of 100% (microbial growth; agar dilution; ATCC12228; 26.93 µM).
The MBC of `N#CC(=Cc1ccccc1O)C1=NC(=O)C(=Cc2cn(-c3ccccc3)nc2-c2ccccc2)S1` is reported as 0.25 µg/mL (≈ 0.527 µM) (microbial killing; broth dilution).
The MBC of `O=C1NC(=S)S/C1=C\c1ccc(-c2ccc(N(c3ccccc3)c3ccccc3)cc2)c2ccccc12` is reported as over 1000 µg/mL (microbial killing; broth dilution; ATCC12228).
With `O=[N+]([O-])c1ccc2c(N=Nc3ccc4ccccc4c3O)c(O)cc(S(=O)(=O)O)c2c1` the MIC50 was 31 µM (≈ 13.6 µg/mL) (microbial growth; broth dilution; 24 h).
With `O=C(O)c1cn(C2CC2)c2cc(N3CCNCC3)c(F)cc2c1=O` the MIC was 0.49 µg/mL (microbial growth; broth dilution; ATCC12228).
`O=C(O)c1cn(C2CC2)c2cc(N3CCNCC3)c(F)cc2c1=O` gave an MIC of 0.25 µg/mL (microbial growth; DSM28765).
`O=C(O)CN1C(=O)/C(=C/c2ccc(-c3ccc(N(c4ccccc4)c4ccccc4)cc3)c3ccccc23)SC1=S` has an MBC of 1000 µg/mL (≈ 1750 µM) (microbial killing; broth dilution; ATCC12228).
With `COc1cccc(OC)c1C(=O)N[C@@H]1C(=O)N2[C@@H]1SC(C)(C)[C@@H]2C(=O)O` the MIC was 3.13 µM (microbial growth; broth dilution; 12228).
